The nature of data set [1]: Antiinflammatory activity in mouse RAW264.7 cells assessed as inhibition of LPS-induced nitric oxide production after 18 hrs by Griess assay. It is filed as functional, cell-based. The conditions noted are these: RAW264.7, 18 h. The method, boiled down: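 RAW264.7 cells seeded at 2 × 10^5 cells/well in RPMI-1640 and preincubated 24 h. Compounds added as serial dilutions from a top concentration of 100 μM, then LPS (1 μg/mL) stimulation for 18 h. Supernatant nitrite measured with Griess reagent after 5 min incubation, absorbance at 550 nm; proteasome inhibitor MG-132 used as positive control.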
(Nitrite, measured by Griess reagent, commonly stands in for NO production.)

For another data set, the species on record is Mus musculus. Nature of the data set: Cytotoxicity against mouse RAW264.7 cells assessed as decrease in cell viability by MTT assay. The data set is classed as toxicity, cell-based. The method, boiled down: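 Viability measured by MTT, run alongside the LPS/NO assay in the same RAW264.7 cultures: 2 × 10^5 cells/well in RPMI-1640, 24 h preincubation, compound serial dilutions up to 100 μM, then LPS (1 μg/mL) for 18 h. Absorbance read at 595 nm.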
Background: Tetrazolium dyes change colour on reduction, which living cells bring about.

Residues, ends and D or L forms follow the SMILES beside them. *: point of attachment. Cbz = O=C(OCc1ccccc1)*

Broadly, the IC50 is the point on the concentration scale where inhibition reaches its midpoint. Turning to `CC(=O)O[C@@H]1[C@H]2[C@@H](OC(=O)c3ccccc3)[C@@H](C)C[C@]2(O)[C@H](OC(C)=O)[C@@]2(C)[C@@H]3C[C@](C)(O)CC(=O)[C@]3(OC(C)=O)C[C@@]12C`, in data set [1], the half-maximal inhibitory concentration (IC50) is > 50 µM. Moreover, in the data set listed under Mus musculus, the Activity result was “Non-Toxic”. The like results for `CC(=O)O[C@@H]1[C@H]2[C@@H](OC(=O)c3ccccc3)[C@@H](C)C[C@]2(O)[C@H](OC(C)=O)[C@@]2(C)[C@@H]3CC(C)(C)C(=O)[C@]3(OC(C)=O)C[C@@]12C` were, in that order, 29.9 µM and “Non-Toxic”. For the compound `CC(=O)O[C@H]1C[C@](C)(O)C[C@@H]2[C@@]1(O)C[C@@]1(C)[C@H](OC(C)=O)[C@H]3[C@@H](OC(=O)c4ccccc4)[C@@H](C)C[C@]3(O)[C@H](OC(C)=O)[C@@]21C`, the IC50 in data set [1] was > 50 µM. For the same compound, in the data set listed under Mus musculus, the Activity result is recorded as “Non-Toxic”. On to `CC(=O)O[C@@H]1[C@H]2[C@@H](OC(=O)c3ccccc3)[C@@H](C)C[C@]2(O)[C@H](OC(C)=O)[C@@]2(C)[C@@H]3C[C@@](C)(O)CC(=O)[C@]3(OC(C)=O)C[C@@]12C`, for which the half-maximal inhibitory concentration (IC50) in data set [1] is > 50 µM. Moreover, the Activity entry in the data set filed under Mus musculus is recorded as “Non-Toxic”. As to `CC(=O)O[C@@H]1[C@H]2[C@@H](OC(=O)c3ccccc3)[C@@H](C)C[C@]2(O)[C@H](OC(C)=O)[C@@]2(C)[C@@H]3CC(C)=CC(=O)[C@]3(OC(C)=O)C[C@@]12C`, the IC50 in data set [1] was determined as 36.6 µM. Also, the Activity result in the data set listed under Mus musculus is “Non-Toxic”. `CC(=O)O[C@@H]1[C@H]2[C@@H](OC(=O)c3ccccc3)[C@@H](C)C[C@]2(O)[C@H](OC(C)=O)[C@@]2(C)[C@@H]3C[C@@](C)(O)C[C@H](O)[C@]3(OC(C)=O)C[C@@]12C`: in data set [1], the IC50 was > 50 µM. For the same compound, in the data set listed under Mus musculus, the Activity result is “Non-Toxic”. As to `CC(=O)O[C@H]1C[C@](C)(O)C[C@@H]2[C@@]1(OC(C)=O)C[C@@]1(C)[C@H](OC(C)=O)[C@H]3[C@@H](O)[C@@H](C)C[C@]3(O)[C@H](OC(C)=O)[C@@]21C`, the 50% inhibitory concentration (IC50) in data set [1] was > 50 µM. Further, the Activity result in the data set listed under Mus musculus is “Non-Toxic”. The like results for `CC(=O)O[C@H]1C[C@](C)(O)C[C@@H]2[C@@]1(OC(C)=O)C[C@@]1(C)[C@H](OC(C)=O)[C@H]3[C@@H](OC(=O)c4ccccc4)[C@@H](C)C[C@]3(O)[C@H](OC(C)=O)[C@@]21C` were, in that order, > 50 µM and “Non-Toxic”. Regarding `CC(=O)O[C@@H]1[C@H]2[C@@H](OC(=O)c3ccccc3)[C@@H](C)C[C@]2(O)[C@H](OC(C)=O)[C@@]2(C)[C@@H]3CC(C)(C)C(=O)[C@]3(O)C[C@@]12C`, the half-maximal inhibitory concentration (IC50) in data set [1] stood at 43.2 µM. Further, the Activity result in the data set filed under Mus musculus is given as “Non-Toxic”. For the compound `CC(=O)O[C@@H]1[C@H]2[C@@H](OC(=O)c3ccccc3)[C@@H](C)C[C@]2(O)C(=O)[C@@]2(C)[C@@H]3CC(C)(C)C(=O)[C@@H]3C[C@@]12C`, the concentration for half-maximal inhibition (IC50) in data set [1] amounted to 38.3 µM. Also, in the data set listed under Mus musculus, the Activity entry is recorded as “Non-Toxic”. Turning to `CC(=O)O[C@H]1C[C@](C)(O)C[C@@H]2[C@@]1(OC(C)=O)C[C@@]1(C)[C@H](OC(C)=O)[C@H]3[C@@H](OC(=O)c4ccccc4)[C@@H](C)[C@@H](OC(C)=O)[C@]3(O)[C@H](OC(C)=O)[C@@]21C`, in data set [1], the half-inhibitory concentration (IC50) is > 50 µM. Moreover, in the data set listed under Mus musculus, the Activity result is on record as “Non-Toxic”. On to `CC(=O)O[C@H]1C[C@](C)(OC(C)=O)C[C@@H]2[C@@]1(OC(C)=O)C[C@@]1(C)[C@H](OC(C)=O)[C@H]3[C@@H](OC(=O)c4ccccc4)[C@@H](C)C[C@]3(O)[C@H](OC(C)=O)[C@@]21C`, for which, in data set [1], the concentration for half-maximal inhibition (IC50) was found to be 37.1 µM. In addition, the Activity entry in the data set listed under Mus musculus was “Non-Toxic”. In the case of `CC(C)C[C@@H](C=O)NC(=O)[C@H](CC(C)C)NC(=O)[C@H](CC(C)C)NC(=O)OCc1ccccc1` [MG-132] (Cbz-Leu-Leu-Leu-aldehyde), the IC50 in data set [1] came to 0.18 µM. `CC(=O)OC[C@@]12C[C@@]3(OC(C)=O)C(=O)C=C(C)C[C@H]3[C@]1(C)[C@@H](OC(C)=O)[C@@]1(O)C[C@H](C)[C@H](OC(=O)c3ccccc3)[C@@H]1[C@H]2OC(C)=O`: the IC50 in data set [1] was > 50 µM. For the same compound, the Activity entry in the data set filed under Mus musculus is “Non-Toxic”. As for `CC(=O)OC[C@@]12C[C@@]3(OC(C)=O)C(=O)C(C)(C)C[C@H]3[C@]1(C)[C@@H](OC(C)=O)[C@@]1(O)C[C@H](C)[C@H](OC(=O)c3ccccc3)[C@@H]1[C@H]2OC(C)=O`, the 50% inhibitory concentration (IC50) in data set [1] is > 50 µM. Further, the Activity entry in the data set listed under Mus musculus is “Non-Toxic”. `CC(=O)O[C@@H]1[C@H]2[C@@H](OC(=O)c3ccccc3)[C@@H](C)C[C@]2(O)[C@H](OC(C)=O)[C@@]2(C)[C@@H]3C[C@@](C)(OC(C)=O)CC(=O)[C@]3(OC(C)=O)C[C@@]12C`: in data set [1], the 50% inhibitory concentration (IC50) came to 47.5 µM. For the same compound, in the data set filed under Mus musculus, the Activity result is “Non-Toxic”. For `CC(=O)O[C@@H]1[C@H]2[C@@H](OC(=O)c3ccccc3)[C@@H](C)C[C@]2(O)[C@H](OC(C)=O)[C@@]2(C)[C@@H]3C[C@@](C)(OC(C)=O)C[C@H](O)[C@]3(OC(C)=O)C[C@@]12C`, the half-maximal inhibitory concentration (IC50) in data set [1] was > 50 µM. The Activity result in the data set filed under Mus musculus is reported as “Non-Toxic”. Turning to `CC(=O)O[C@@H]1[C@H]2[C@@H](OC(=O)c3ccccc3)[C@@H](C)C[C@]2(O)[C@H](OC(C)=O)[C@@]2(C)[C@@H]3CC(C)(C)C(=O)[C@@H]3C[C@@]12C`, the half-maximal inhibitory concentration (IC50) in data set [1] came out at 33.7 µM. Further, in the data set listed under Mus musculus, the Activity result is “Non-Toxic”.

(Values after ChEMBL document CHEMBL3861955, “Pepluane and Paraliane Diterpenoids from Euphorbia peplus with Potential Anti-inflammatory Activity” (J Nat Prod, 2016).)
